From article PMC3182491 (Investigational new drugs, 2010)
“And” between values parts separate entries of the source, which are not always exact repeats. Identical values can stand only once.

Columns and labels:
caspase-3 [1] = target: T1, caspase-3 (Homo sapiens, UniProt P42574); assay: Caspase-3 colorimetric assay in cell lysate, CA46 cells; assay type: cell-based; conditions: 10 or 20 µM, incubation ≤ 4 hours
T1 sequence (P42574 29-277): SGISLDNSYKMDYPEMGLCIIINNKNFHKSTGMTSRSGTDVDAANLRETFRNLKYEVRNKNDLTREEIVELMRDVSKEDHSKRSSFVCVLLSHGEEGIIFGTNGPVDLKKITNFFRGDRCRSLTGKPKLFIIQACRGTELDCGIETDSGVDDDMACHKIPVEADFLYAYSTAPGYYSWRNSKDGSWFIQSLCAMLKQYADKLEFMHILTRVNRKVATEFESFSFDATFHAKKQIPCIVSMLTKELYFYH
In short: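 CA46 human B-cell lymphoma cells, grown in suspension in DMEM with 20% FBS and P/S at 37 °C, 5% CO2, were exposed to test compound at 10 or 20 µM for 0, 1, 2, 4, 24 and 48 h. Lysate from 2 million cells per time point was assayed with a colorimetric caspase-3 kit read at 405 nm, in duplicate. Activity was compared with vehicle-treated cells (hour 0) by one-way ANOVA and Dunnett's test.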

[2] = Pharmacokinetics after single oral administration in healthy dogs; assay type: in vivo; conditions: dog; for AUC o-inf. / Cmax / F (absolute oral bioavailability) / Oral clearance / Tmax / t1/2 K10 (terminal elimination half-life): 1 mg/kg oral
In short: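 Same six dogs in crossover, two-week washout. Test compound in 2-hydroxypropyl-β-cyclodextrin/sterile water was given once at 1.0 mg/kg as a 5-min oral slurry. Plasma was sampled at 0, 15, 30, 45, 60, 120, 240, 480, 720 min and 24 h and quantified by LC-ES/MS/MS. A one-compartment absorption model gave K01 and K10, Cmax and Tmax; Clo = dose/AUC0-inf; F = AUC oral/AUC IV × dose ratio.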

[3] = Pharmacokinetics after single IV bolus in healthy dogs; assay type: in vivo; conditions: dog
In short: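 Six healthy hound dogs, crossover design with two-week washout. Test compound was freshly made at 15 mg/ml in 2-hydroxypropyl-β-cyclodextrin/sterile water and given at 1.0 mg/kg as a 10-min IV bolus. Jugular plasma was taken at 0-720 min and 24 h and assayed by LC-ES/MS/MS (deuterated internal standard). AUC and AUMC were taken by linear trapezoid extrapolated to infinity; A and B came from a two-compartment fit by residuals; Cls = dose/AUC.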

[4] = tested on: GL-1 canine B-cell lymphoma line; assay: Annexin V-FITC/PI apoptosis detection by flow cytometry, GL-1 cells; assay type: cell-based
In short: (§1)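 Cells were seeded at 100,000 per well in fresh medium holding 0, 5, 10 or 20 µM test compound, alongside a vehicle control. They were exposed 24 or 48 h at 37 °C, 5% CO2. Apoptosis was read by Annexin V-FITC/PI staining and flow cytometry, in triplicate. Lines were kept as suspensions in DMEM with P/S, plus 10% FBS (17-71, GL-1) or 20% FBS (CA46). Time and concentration effects were tested by 2-way ANOVA with Tukey or Dunnett post hoc.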

[5] = tested on: 17-71 canine B-cell lymphoma line; assay: Annexin V-FITC/PI apoptosis detection by flow cytometry, 17-71 cells; assay type: cell-based
In short: as §1

caspase-3 [6] = target: T2, caspase-3 (Canis lupus familiaris, UniProt Q8MKI5); assay: Caspase-3 colorimetric assay in cell lysate, GL-1 cells; assay type: cell-based, canine; conditions: 10 or 20 µM, incubation ≤ 4 hours
T2 sequence (Q8MKI5 29-277): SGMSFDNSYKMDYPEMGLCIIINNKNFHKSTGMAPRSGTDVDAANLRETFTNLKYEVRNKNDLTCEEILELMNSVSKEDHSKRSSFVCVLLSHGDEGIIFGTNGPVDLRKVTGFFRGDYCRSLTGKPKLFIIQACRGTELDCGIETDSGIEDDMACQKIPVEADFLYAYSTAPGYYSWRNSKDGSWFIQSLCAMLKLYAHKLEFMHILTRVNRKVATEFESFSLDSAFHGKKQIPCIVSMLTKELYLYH
In short: (§2)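 Lymphoma cells were exposed to 10 or 20 µM test compound for 0, 1, 2, 4, 24 and 48 h at 37 °C, 5% CO2; hour 0 served as vehicle control. Lysates from 2 million cells per time point went into a colorimetric caspase-3 assay read at 405 nm, run in duplicate. Time points were compared to control by one-way ANOVA with Dunnett's test.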

caspase-3 [7] = target: T2, caspase-3; assay: Caspase-3 colorimetric assay in cell lysate, 17-71 cells; assay type: cell-based, canine; conditions: 10 or 20 µM, incubation ≤ 4 hours
In short: as §2

[8] = Plasma concentration during 48-hour IV constant rate infusion in healthy dogs; assay type: in vivo; conditions: dog, IV CRI
[9] = Toxicity assessment of 48-hour IV constant rate infusion in healthy dogs; assay type: in vivo; conditions: dog
In short: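 Four healthy dogs from the kinetic study received IV test compound as a 10-min loading dose, then a constant-rate maintenance infusion for 48 h. […] Haematologic, non-haematologic and gastrointestinal effects were checked weekly for 4 weeks.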

[10] = tested on: CA46 human B-cell lymphoma line; assay: Annexin V-FITC/PI apoptosis detection by flow cytometry, CA46 cells; assay type: cell-based
In short: as §1

[11] = 1 mg/kg IV, individual dogs A-F, 1 mg/kg

## C=CCc1cccc(/C=N/NC(=O)CN2CCN(Cc3ccccc3)CC2)c1O [PAC-1]
caspase-3 [1]
  caspase-3 activity in cell lysate vs vehicle-treated control cells: failed to significantly increase
[2]; 1.0 mg/kg oral
  time of average peak plasma concentration following ingestion: 45 min
[2]; Mean ± SD, n=6
  AUC o-inf.: 310.5 ± 158.5 ng/mL/h
  Cmax: 77.0 ± 37.5 ng/mL
  F (absolute oral bioavailability): 17.8 ± 9.5%
  Oral clearance: 136 ± 79.6 L/h
  Tmax: 0.84 ± 0.28 h
  t1/2 K10 (terminal elimination half-life): 2.08 ± 0.26 h
[2]; individual dogs A-F, 1 mg/kg
  AUC o-inf.: 271 ng/mL/h and 408 ng/mL/h and 117 ng/mL/h and 508 ng/mL/h and 145 ng/mL/h and 414 ng/mL/h
  Cmax: 63.9 ng/mL and 127 ng/mL and 31 ng/mL and 108 ng/mL and 43 ng/mL and 89 ng/mL
  F (absolute oral bioavailability): 16% and 17% and 8% (2×) and 31% and 27%
  Oral clearance: 137 L/h and 77 L/h and 236 L/h and 61 L/h and 230 L/h and 75 L/h
  Tmax: 1.09 h and 0.51 h and 0.90 h and 1.07 h and 0.45 h and 0.99 h
  t1/2 K10 (terminal elimination half-life): 2.02 h and 1.83 h and 1.86 h and 2.40 h and 1.97 h and 2.42 h
[3]; 1 mg/kg IV, Mean ± SD, n=6
  A (Y intercept, distribution phase): 1483.8 ± 723.0 ng/mL
  AUC0-inf: 1740 ± 309.6 ngxhr/ml
  AUMC0-inf: 4805 ± 1211 ngxhrxhr/ml
  B (Y intercept, elimination phase): 249.0 ± 172.9 ng/mL
  Cls (total body clearance): 9.578 ± 1.26 mL/min/kg
  Vdc (volume of distribution in central compartment): 0.678 ± 0.254 L/kg
  Vdss (volume of distribution at steady state): 1.643 ± 0.497 L/kg
  Vdβ (volume of distribution in terminal elimination phase): 2.698 ± 0.865 L/kg
  t1/2 β (terminal elimination half-life): 3.12 ± 0.67 h
[3]; [11]
  A (Y intercept, distribution phase): 1065 ng/mL and 2598 ng/mL and 908 ng/mL and 2199 ng/mL and 1119 ng/mL and 1014 ng/mL
  AUC0-inf: 1730 ngxhr/ml and 2339 ngxhr/ml and 1468 ngxhr/ml and 1645 ngxhr/ml and 1709 ngxhr/ml and 1549 ngxhr/ml
  AUMC0-inf: 4751 ngxhrxhr/ml and 6167 ngxhrxhr/ml and 3693 ngxhrxhr/ml and 3802 ngxhrxhr/ml and 4247 ngxhrxhr/ml and 6174 ngxhrxhr/ml
  B (Y intercept, elimination phase): 288 ng/ml and 584 ng/ml and 138 ng/ml and 176 ng/ml and 154 ng/ml (2×)
  Cls (total body clearance): 9.63 mL/min/kg and 7.13 mL/min/kg and 10 mL/min/kg and 10.1 mL/min/kg and 9.75 mL/min/kg and 10.8 mL/min/kg
  Vdc (volume of distribution in central compartment): 0.739 L/kg and 0.314 L/kg and 0.957 L/kg and 0.421 L/kg and 0.786 L/kg and 0.856 L/kg
  Vdss (volume of distribution at steady state): 1.587 L/kg and 1.127 L/kg and 1.715 L/kg and 1.405 L/kg and 1.454 L/kg and 2.574 L/kg
  Vdβ (volume of distribution in terminal elimination phase): 2.260 L/kg and 1.380 L/kg and 3.145 L/kg and 2.699 L/kg and 2.736 L/kg and 3.968 L/kg
  t1/2 β (terminal half-life): 2.71 h and 2.24 h and 3.20 h and 3.08 h and 3.24 h and 4.26 h
[3]; 1.0 mg/kg bolus IV, immediately following completion of infusion
  average peak plasma concentration: 2.8 ± 0.6 µM
[4]; 48 hour, 10 µM
  apoptosis: ~ 25%
[4]; 48 hours, 20 µM
  cells remaining viable: ~ 60%
[5]; 48 hour, 20 µM
  cells staining only for Annexin-V-FITC (early apoptosis): approximately 70%
[5]; 48 hours, PAC-1 ≥ 10 µM
  apoptotic cells: ≥ 60%
caspase-3 [6]
  caspase-3 activity in cell lysate vs vehicle-treated control cells: failed to significantly increase
caspase-3 [7]
  caspase-3 activity in cell lysate vs vehicle-treated control cells: failed to significantly increase
[8]; average LD 5.8 mg/kg and MD 2.3 mg/kg/hour, n=4
  plasma concentration after 6 hours of infusion: 10.7 ± 2.0 µM
[8]; following completion of the first 24 hours
  plateau plasma concentration: ~ 18 µM
[9]; 48-hour CRI, 4 week monitoring, n=4
  gastrointestinal toxicity: no clinically overt gastrointestinal toxicity
[9]; 48-hour CRI, Day 0
  ALT: 46.7 ± 34.1 U/L
  Calcium: 10.3 ± 0.1 mg/dL
  Creatinine: 0.9 ± 0.2 mg/dL
  Hematocrit: 53.0 ± 3.8%
  Lymphocyte: 1.9 ± 0.3 ×10^3
  Neutrophil: 5.4 ± 1.0 ×10^3
  Phosphorous: 3.7 ± 0.4 mg/dL
  Platelet: 1.9 ± 0.4 ×10^5
  WBC: 8.2 ± 1.5 ×10^3
[9]; 48-hour CRI, Day 7
  ALT: 57.0 ± 34.6 U/L
  Calcium: 10.5 ± 0.3 mg/dL
  Creatinine: 1.0 ± 0.3 mg/dL
  Hematocrit: 55.4 ± 1.3%
  Lymphocyte: 1.3 ± 0.2 ×10^3
  Neutrophil: 5.0 ± 0.5 ×10^3
  Phosphorous: 2.9 ± 0.9 mg/dL
  Platelet: 1.8 ± 0.3 ×10^5
  WBC: 7.0 ± 0.4 ×10^3
[9]; 48-hour CRI, Day 14
  ALT: 56.3 ± 46.7 U/L
  Calcium: 10.2 ± 0.4 mg/dL
  Creatinine: 0.9 ± 0.1 mg/dL
  Hematocrit: 49.3 ± 6.0%
  Lymphocyte: 1.9 ± 0.7 ×10^3
  Neutrophil: 4.3 ± 0.9 ×10^3
  Phosphorous: 3.6 ± 0.3 mg/dL
  Platelet: 2.0 ± 0.4 ×10^5
  WBC: 7.0 ± 0.4 ×10^3
[9]; 48-hour CRI, Day 21
  ALT: 49.7 ± 29.0 U/L
  Calcium: 10.4 ± 0.4 mg/dL
  Creatinine: 1.0 ± 0.2 mg/dL
  Hematocrit: 50.6 ± 3.4%
  Lymphocyte: 1.5 ± 0.2 ×10^3
  Neutrophil: 5.9 ± 0.3 ×10^3
  Phosphorous: 3.4 ± 0.4 mg/dL
  Platelet: 2.2 ± 0.8 ×10^5
  WBC: 8.4 ± 0.6 ×10^3
[9]; IV CRI, n=4
  tolerability of CRI giving ≥ 10 µM for ≥ 24 hours: well-tolerated by all dogs
[10]; 24 hour exposure
  fraction of apoptotic cells: 20–35%
[10]; 48 hour, 10 µM
  apoptosis: ≥ 50%
[10]; 48 hours, PAC-1 ≥10 µM
  cells undergone apoptosis: greater than 50%
